From ChEMBL document CHEMBL2380209, “Synthesis and pharmacological characterization of 4-substituted-2-aminobicyclo[3.1.0]hexane-2,6-dicarboxylates: identification of new potent and selective metabotropic glutamate 2/3 receptor agonists” (J Med Chem, 2013)

Experiments:
[1] = biological target: T1, Metabotropic glutamate receptor 6 (Homo sapiens, UniProt O15303); assay: Agonist activity at human mGlu6 receptor expressed in golden Syrian hamster AV12 cells coexpressing EAAT1 after 20 mins by FLIPR assay; assay type: cell-based
[2] = biological target: T2, Metabotropic glutamate receptor 2 (Homo sapiens, UniProt Q14416); assay: Agonist activity at human mGlu2 receptor expressed in golden Syrian hamster AV12 cells coexpressing EAAT1 after 20 mins by HTRF assay; assay type: cell-based
[3] = biological target: T3, Metabotropic glutamate receptor 3 (Homo sapiens, UniProt Q14832); assay: Antagonist activity at human mGlu3 receptor expressed in golden Syrian hamster AV12 cells coexpressing EAAT1 assessed as inhibition of forskolin-stimulated cAMP production after 20 mins by HTRF assay; assay type: functional, cell-based
[4] = biological target: Metabotropic glutamate receptor 8 (Homo sapiens, UniProt O00222); assay: Agonist activity at human mGlu8 receptor expressed in golden Syrian hamster AV12 cells coexpressing EAAT1 after 20 mins by FLIPR assay; assay type: cell-based
[5] = biological target: T3, Metabotropic glutamate receptor 3; assay: Agonist activity at human mGlu3 receptor expressed in golden Syrian hamster AV12 cells coexpressing EAAT1 after 20 mins by HTRF assay; assay type: cell-based
[6] = biological target: T2, Metabotropic glutamate receptor 2; assay: Antagonist activity at human mGlu2 receptor expressed in golden Syrian hamster AV12 cells coexpressing EAAT1 assessed as inhibition of forskolin-stimulated cAMP production after 20 mins by HTRF assay; assay type: functional, cell-based
[7] = Tmax in Sprague-Dawley rat at 10 mg/kg, po by LC/MS/MS analysis; assay type: ADME, organism-based; set-up: dose 10 mg/kg, route oral; details: in vivo
How it was run: (§1)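 Fasted male Sprague Dawley rats (~250 g) were dosed with an aqueous solution adjusted to pH 7-7.5 with NaOH, by oral gavage (1, 3, 10 mg/kg) or intravenously (3 mg/kg). Serial jugular-catheter blood samples (11-12 per rat) went into EDTA tubes over 24 h. Plasma was extracted by SPE with an analog internal standard and run on an anion-exchange HPLC column, SRM m/z 204.1 > 77.1. Parameters came from noncompartmental analysis and are reported as means.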

[8] = Cmax in Sprague-Dawley rat at 1 mg/kg, po up to 24 hrs by LC/MS/MS analysis; assay type: ADME, organism-based; set-up: dose 1 mg/kg, route oral; details: in vivo; how it was run: as §1
[9] = Volume of distribution at steady state in Sprague-Dawley rat at 3 mg/kg, iv up to 24 hrs by LC/MS/MS analysis; assay type: ADME, organism-based; set-up: dose 3 mg/kg, route intravenous; details: in vivo, read-out: Vdss; how it was run: as §1
[10] = Tmax in Sprague-Dawley rat at 3 mg/kg, po by LC/MS/MS analysis; assay type: ADME, organism-based; set-up: dose 3 mg/kg, route oral; details: in vivo; how it was run: as §1
[11] = AUC (0 to 24 hrs) in Sprague-Dawley rat at 3 mg/kg, iv by LC/MS/MS analysis; assay type: ADME, organism-based; set-up: time < 24 hr, dose 3 mg/kg, route intravenous; details: plasma; how it was run: as §1
Rattus norvegicus [12] = assay: Neurotoxicity in Sprague-Dawley rat assessed as impairment of motor coordination at 30 mg/kg, po administered 2 hrs prior to test by rotarod test; assay type: toxicity, organism-based; set-up: dose 30 mg/kg, route oral; details: in vivo
How it was run: (§2)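 Rats were trained to stay on a 4 rpm rotorod for 1 min, with up to four attempts, and were retested 30-60 min later; failures were excluded. Trained rats (8/group) received oral aqueous solution (3, 10 or 30 mg/kg) or vehicle and were retested 120 min later, scored as seconds on the rotorod. One-way ANOVA with Dunnett's test was run against vehicle.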

[13] = Oral bioavailability in Sprague-Dawley rat at 3 mg/kg up to 24 hrs by LC/MS/MS analysis; assay type: ADME, organism-based; details: in vivo; how it was run: as §1
[14] = Half life in Sprague-Dawley rat at 10 mg/kg, po by LC/MS/MS analysis; assay type: ADME, organism-based; set-up: dose 10 mg/kg, route oral; details: in vivo; how it was run: as §1
[15] = Cmax in Sprague-Dawley rat at 10 mg/kg, po up to 24 hrs by LC/MS/MS analysis; assay type: ADME, organism-based; set-up: dose 10 mg/kg, route oral; details: in vivo; how it was run: as §1
[16] = AUC (0 to 24 hrs) in Sprague-Dawley rat at 1 mg/kg, po by LC/MS/MS analysis; assay type: ADME, organism-based; set-up: time < 24 hr, dose 1 mg/kg, route oral; details: plasma; how it was run: as §1
[17] = Half life in Sprague-Dawley rat at 3 mg/kg, iv by LC/MS/MS analysis; assay type: ADME, organism-based; set-up: dose 3 mg/kg, route intravenous; details: in vivo; how it was run: as §1
Rattus norvegicus [18] = assay: Antipsychotic activity in po dosed Sprague-Dawley rat assessed as decrease in PCP-elicited ambulations administered 2 hrs prior to test measured for 60 mins; assay type: functional
[19] = Half life in Sprague-Dawley rat at 1 mg/kg, po by LC/MS/MS analysis; assay type: ADME, organism-based; set-up: dose 1 mg/kg, route oral; details: in vivo; how it was run: as §1
Rattus norvegicus [20] = assay: Neurotoxicity in Sprague-Dawley rat assessed as impairment of motor coordination at 3 to 10 mg/kg, po administered 2 hrs prior to test by rotarod test; assay type: toxicity, organism-based; set-up: dose 3-10 mg/kg, route oral; details: in vivo; how it was run: as §2
[21] = Tmax in Sprague-Dawley rat at 1 mg/kg, po by LC/MS/MS analysis; assay type: ADME, organism-based; set-up: dose 1 mg/kg, route oral; details: in vivo; how it was run: as §1
[22] = Half life in Sprague-Dawley rat at 3 mg/kg, po by LC/MS/MS analysis; assay type: ADME, organism-based; set-up: dose 3 mg/kg, route oral; details: in vivo; how it was run: as §1
[23] = Cmax in Sprague-Dawley rat at 3 mg/kg, po up to 24 hrs by LC/MS/MS analysis; assay type: ADME, organism-based; set-up: dose 3 mg/kg, route oral; details: in vivo; how it was run: as §1
[24] = Clearance in Sprague-Dawley rat at 3 mg/kg, iv up to 24 hrs by LC/MS/MS analysis; assay type: ADME, organism-based; set-up: dose 3 mg/kg, route intravenous; details: in vivo; how it was run: as §1
[25] = AUC (0 to 24 hrs) in Sprague-Dawley rat at 3 mg/kg, po by LC/MS/MS analysis; assay type: ADME, organism-based; set-up: time < 24 hr, dose 3 mg/kg, route oral; details: plasma; how it was run: as §1
[26] = Initial plasma concentration in Sprague-Dawley rat at 3 mg/kg, iv by LC/MS/MS analysis; assay type: ADME, organism-based; set-up: dose 3 mg/kg, route intravenous; how it was run: as §1
[27] = Tmax in Sprague-Dawley rat at 3 mg/kg, iv by LC/MS/MS analysis; assay type: ADME, organism-based; set-up: dose 3 mg/kg, route intravenous; details: in vivo; how it was run: as §1
[28] = AUC (0 to 24 hrs) in Sprague-Dawley rat at 10 mg/kg, po by LC/MS/MS analysis; assay type: ADME, organism-based; set-up: time < 24 hr, dose 10 mg/kg, route oral; details: plasma; how it was run: as §1
[29] = biological target: T1, Metabotropic glutamate receptor 6; assay: Agonist activity at human mGlu6 receptor expressed in golden Syrian hamster AV12 cells coexpressing EAAT1 assessed as inhibition of forskolin-stimulated cAMP production after 20 mins by FLIPR assay
[30] = biological target: T1, Metabotropic glutamate receptor 6; assay: Antagonist activity at human mGlu6 receptor expressed in golden Syrian hamster AV12 cells coexpressing EAAT1 assessed as inhibition of forskolin-stimulated cAMP production after 20 mins by FLIPR assay relative to control; assay type: functional, cell-based

T2 sequence (Q14416 whole entry): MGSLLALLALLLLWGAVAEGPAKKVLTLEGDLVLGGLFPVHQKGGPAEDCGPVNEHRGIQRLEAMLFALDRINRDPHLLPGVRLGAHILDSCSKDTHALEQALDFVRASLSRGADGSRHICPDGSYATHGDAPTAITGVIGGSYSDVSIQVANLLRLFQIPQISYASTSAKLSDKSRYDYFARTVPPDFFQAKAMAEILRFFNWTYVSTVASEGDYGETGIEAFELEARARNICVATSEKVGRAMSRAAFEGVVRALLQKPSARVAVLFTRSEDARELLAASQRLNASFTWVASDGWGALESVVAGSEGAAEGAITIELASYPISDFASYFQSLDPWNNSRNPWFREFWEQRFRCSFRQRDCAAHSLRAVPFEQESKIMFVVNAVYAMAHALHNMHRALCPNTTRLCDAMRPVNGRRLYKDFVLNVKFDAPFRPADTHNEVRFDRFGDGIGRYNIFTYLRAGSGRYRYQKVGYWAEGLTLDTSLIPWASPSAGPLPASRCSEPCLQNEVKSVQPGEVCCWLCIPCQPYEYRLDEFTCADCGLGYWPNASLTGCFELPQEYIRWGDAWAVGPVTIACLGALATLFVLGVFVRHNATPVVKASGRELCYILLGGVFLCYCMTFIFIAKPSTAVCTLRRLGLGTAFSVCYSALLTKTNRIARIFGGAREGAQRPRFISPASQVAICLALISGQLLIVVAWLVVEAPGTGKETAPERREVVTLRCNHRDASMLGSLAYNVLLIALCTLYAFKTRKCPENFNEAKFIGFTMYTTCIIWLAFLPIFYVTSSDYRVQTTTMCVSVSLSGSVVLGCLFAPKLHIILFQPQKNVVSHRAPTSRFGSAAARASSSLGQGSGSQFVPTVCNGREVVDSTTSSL
Metabotropic glutamate receptor 8, sequence (O00222 whole entry): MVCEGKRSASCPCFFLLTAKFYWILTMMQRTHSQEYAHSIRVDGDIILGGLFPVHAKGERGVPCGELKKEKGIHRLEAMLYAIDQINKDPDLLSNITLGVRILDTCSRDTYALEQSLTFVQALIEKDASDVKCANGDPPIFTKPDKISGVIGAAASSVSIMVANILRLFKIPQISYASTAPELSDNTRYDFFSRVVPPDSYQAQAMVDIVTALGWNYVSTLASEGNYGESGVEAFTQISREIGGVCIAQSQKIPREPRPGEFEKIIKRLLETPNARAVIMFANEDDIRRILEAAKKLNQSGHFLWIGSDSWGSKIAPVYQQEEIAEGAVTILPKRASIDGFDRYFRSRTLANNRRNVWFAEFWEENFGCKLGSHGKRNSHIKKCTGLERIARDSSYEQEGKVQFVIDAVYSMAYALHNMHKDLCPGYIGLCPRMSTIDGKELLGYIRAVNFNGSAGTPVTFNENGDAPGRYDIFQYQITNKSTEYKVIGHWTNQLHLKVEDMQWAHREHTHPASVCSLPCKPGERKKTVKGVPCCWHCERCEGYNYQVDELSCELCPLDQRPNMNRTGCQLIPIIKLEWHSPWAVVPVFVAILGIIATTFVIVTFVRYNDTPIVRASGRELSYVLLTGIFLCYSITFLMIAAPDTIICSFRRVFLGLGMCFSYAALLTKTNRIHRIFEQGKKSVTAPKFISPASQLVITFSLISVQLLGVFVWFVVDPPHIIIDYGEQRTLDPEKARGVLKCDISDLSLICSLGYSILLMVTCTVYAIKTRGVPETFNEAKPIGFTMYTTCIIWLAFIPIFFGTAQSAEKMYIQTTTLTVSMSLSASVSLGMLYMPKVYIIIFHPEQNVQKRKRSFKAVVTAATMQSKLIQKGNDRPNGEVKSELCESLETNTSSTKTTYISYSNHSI
T1 sequence (O15303 whole entry): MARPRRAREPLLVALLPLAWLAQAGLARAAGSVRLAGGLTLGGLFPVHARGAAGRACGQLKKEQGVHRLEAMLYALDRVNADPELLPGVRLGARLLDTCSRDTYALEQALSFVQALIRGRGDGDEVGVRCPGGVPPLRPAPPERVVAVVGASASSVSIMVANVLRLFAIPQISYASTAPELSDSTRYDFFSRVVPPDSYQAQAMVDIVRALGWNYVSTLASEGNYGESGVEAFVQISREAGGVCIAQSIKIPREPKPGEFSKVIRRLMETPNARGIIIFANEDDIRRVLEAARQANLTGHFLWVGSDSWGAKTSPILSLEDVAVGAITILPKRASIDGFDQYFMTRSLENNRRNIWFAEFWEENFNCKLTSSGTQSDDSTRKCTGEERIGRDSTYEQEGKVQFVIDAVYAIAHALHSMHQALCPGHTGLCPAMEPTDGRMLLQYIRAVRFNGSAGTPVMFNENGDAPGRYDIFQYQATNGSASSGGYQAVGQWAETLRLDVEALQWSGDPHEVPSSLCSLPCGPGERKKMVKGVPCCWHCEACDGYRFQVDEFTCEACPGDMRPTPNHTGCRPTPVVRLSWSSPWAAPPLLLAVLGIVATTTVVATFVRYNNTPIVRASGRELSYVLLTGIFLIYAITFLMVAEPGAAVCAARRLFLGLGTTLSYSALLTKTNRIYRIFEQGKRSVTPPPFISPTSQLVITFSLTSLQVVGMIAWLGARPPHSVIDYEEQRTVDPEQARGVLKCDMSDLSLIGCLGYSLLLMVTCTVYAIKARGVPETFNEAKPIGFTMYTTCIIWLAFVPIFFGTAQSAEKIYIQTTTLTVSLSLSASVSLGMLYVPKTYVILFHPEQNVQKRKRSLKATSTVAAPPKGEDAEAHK
T3 sequence (Q14832 whole entry): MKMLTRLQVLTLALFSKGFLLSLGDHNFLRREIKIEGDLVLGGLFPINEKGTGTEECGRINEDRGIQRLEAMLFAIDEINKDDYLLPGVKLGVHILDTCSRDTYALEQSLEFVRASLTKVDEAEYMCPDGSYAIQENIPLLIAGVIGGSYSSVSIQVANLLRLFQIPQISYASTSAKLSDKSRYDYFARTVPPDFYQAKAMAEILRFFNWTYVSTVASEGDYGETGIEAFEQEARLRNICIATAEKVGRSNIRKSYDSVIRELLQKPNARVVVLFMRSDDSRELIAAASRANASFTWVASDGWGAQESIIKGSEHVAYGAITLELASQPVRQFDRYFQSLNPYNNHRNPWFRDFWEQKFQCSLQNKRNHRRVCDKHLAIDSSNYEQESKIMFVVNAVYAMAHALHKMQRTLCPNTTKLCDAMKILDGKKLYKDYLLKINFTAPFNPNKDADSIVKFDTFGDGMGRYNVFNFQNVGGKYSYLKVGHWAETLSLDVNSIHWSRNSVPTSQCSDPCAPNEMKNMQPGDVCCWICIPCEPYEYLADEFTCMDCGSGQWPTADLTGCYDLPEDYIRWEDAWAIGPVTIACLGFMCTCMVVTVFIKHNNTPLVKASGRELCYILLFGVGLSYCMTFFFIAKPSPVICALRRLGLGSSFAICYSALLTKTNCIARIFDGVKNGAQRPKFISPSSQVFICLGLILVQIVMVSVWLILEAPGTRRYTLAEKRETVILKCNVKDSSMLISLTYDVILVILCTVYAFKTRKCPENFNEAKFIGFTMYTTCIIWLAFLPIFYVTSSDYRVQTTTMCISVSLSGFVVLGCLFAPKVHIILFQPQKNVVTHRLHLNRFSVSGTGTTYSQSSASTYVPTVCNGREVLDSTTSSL

Structure (SMILES): C[C@@H]1C[C@@](N)(C(=O)O)[C@@H]2[C@@H](C(=O)O)[C@@H]21
- EC50 [1]: 7540 nM
- EC50 [2]: 63.6 nM
- IC50 [3]: 3420 nM
- EC50 [4]: > 25000 nM

Structure (SMILES): N[C@@]1(C(=O)O)C[C@H](Sc2ccccc2)[C@H]2[C@H](C(=O)O)[C@H]21
- EC50 [1]: 3250 nM
- EC50 [2]: 1170 nM
- IC50 [3]: 3370 nM
- EC50 [4]: > 25000 nM

Structure (SMILES): N[C@@]1(C(=O)O)C[C@@H](O)[C@H]2[C@H](C(=O)O)[C@H]21
- EC50 [1]: 4370 nM
- EC50 [2]: 7.6 nM
- EC50 [4]: > 25000 nM

Structure (SMILES): N[C@@]1(C(=O)O)CC[C@H]2[C@H](C(=O)O)[C@H]21
- EC50 [1]: 3360 nM
- EC50 [5]: 27.1 nM
- EC50 [4]: > 25000 nM

Structure (SMILES): CC(=O)N[C@@H]1C[C@@](N)(C(=O)O)[C@@H]2[C@@H](C(=O)O)[C@@H]21
- IC50 [6]: 4990 nM
- EC50 [1]: 6690 nM
- IC50 [3]: 3390 nM
- EC50 [4]: > 25000 nM

Structure (SMILES): N[C@@]1(C(=O)O)C[C@@H](F)[C@H]2[C@H](C(=O)O)[C@H]21
- Tmax [7]: 2 h
- Cmax [8]: 0.713 µM
- Vd [9]: 1.25 L/kg
- Tmax [10]: 1.8 h
- AUC(0-t) at 24 h [11]: 16.7 µM·h
- Activity (Rattus norvegicus [12]): Toxic
- bioavailability [13]: 64.4%
- EC50 [1]: 1410 nM
- EC50 [2]: 0.56 nM
- half-life [14]: 5.9 h
- Cmax [15]: 7.94 µM
- AUC(0-t) at 24 h [16]: 2.79 µM·h
- half-life [17]: 7.3 h
- Activity (Rattus norvegicus [18]): Dose-dependent effect
- ED50 (Rattus norvegicus [18]): 2.08 mg/kg
- half-life [19]: 2.7 h
- Activity (Rattus norvegicus [20]): Non-toxic
- Tmax [21]: 2.5 h
- half-life [22]: 3.5 h
- Cmax [23]: 3.94 µM
- EC50 [5]: 0.24 nM
- clearance [24]: 14.8 mL/min/kg
- AUC(0-t) at 24 h [25]: 10.7 µM·h
- C0 [26]: 36.7 µM
- Tmax [27]: 0 h
- EC50 [4]: 11500 nM
- AUC(0-t) at 24 h [28]: 23.6 µM·h

Structure (SMILES): N[C@@]1(C(=O)O)C[C@H](O)[C@H]2[C@H](C(=O)O)[C@H]21
- EC50 [2]: 7.5 nM
- EC50 [29]: 3040 nM
- EC50 [4]: > 25000 nM

Structure (SMILES): C=C1C[C@@](N)(C(=O)O)[C@H]2[C@@H]1[C@@H]2C(=O)O
- %max [30]: 100%
- EC50 [2]: 1.3 nM
- EC50 [29]: 267 nM
- EC50 [5]: 15.5 nM
- EC50 [4]: 1590 nM

Structure (SMILES): [N-]=[N+]=N[C@@H]1C[C@@](N)(C(=O)O)[C@@H]2[C@@H](C(=O)O)[C@@H]21
- EC50 [1]: 780 nM
- EC50 [2]: 8.2 nM
- EC50 [5]: 12.3 nM
- EC50 [4]: 12400 nM

Structure (SMILES): N[C@@]1(C(=O)O)C[C@@H](Sc2ccccc2)[C@H]2[C@H](C(=O)O)[C@H]21
- IC50 [6]: 7020 nM
- EC50 [1]: 1270 nM
- IC50 [3]: 895 nM
- EC50 [4]: > 25000 nM

Structure (SMILES): N[C@H]1C[C@@](N)(C(=O)O)[C@@H]2[C@@H](C(=O)O)[C@@H]21
- EC50 [1]: 9370 nM
- EC50 [2]: 21.2 nM
- EC50 [5]: 24.9 nM
- EC50 [4]: > 25000 nM

Structure (SMILES): CC(=O)N[C@H]1C[C@@](N)(C(=O)O)[C@@H]2[C@@H](C(=O)O)[C@@H]21
- EC50 [1]: 709 nM
- EC50 [2]: 257 nM
- EC50 [5]: 193 nM
- EC50 [4]: 4300 nM

Structure (SMILES): N[C@@H]1C[C@@](N)(C(=O)O)[C@@H]2[C@@H](C(=O)O)[C@@H]21
- EC50 [1]: 11800 nM
- EC50 [2]: 47.9 nM
- EC50 [5]: 57.1 nM
- EC50 [4]: > 25000 nM

Structure (SMILES): [N-]=[N+]=N[C@H]1C[C@@](N)(C(=O)O)[C@@H]2[C@@H](C(=O)O)[C@@H]21
- %max [30]: 100%
- EC50 [2]: 12.2 nM
- EC50 [29]: 1890 nM
- EC50 [5]: 23.5 nM
- EC50 [4]: 12000 nM

Structure (SMILES): N[C@@]1(C(=O)O)CC(=O)[C@H]2[C@H](C(=O)O)[C@H]21
- %max [30]: 100%
- EC50 [2]: 0.16 nM
- EC50 [29]: 1380 nM
- EC50 [5]: 0.11 nM
- EC50 [4]: 6530 nM

Structure (SMILES): C[C@H]1C[C@@](N)(C(=O)O)[C@@H]2[C@@H](C(=O)O)[C@@H]21
- EC50 [1]: 9280 nM
- EC50 [2]: 28.6 nM
- EC50 [5]: 166 nM
- EC50 [4]: > 25000 nM
